Test results taken from ChEMBL document CHEMBL4699414, “Hit-to-lead optimization of novel benzimidazole phenylacetamides as broad spectrum trypanosomacides” (RSC Med Chem, 2020).

What was measured:
Trypanosoma cruzi = experiment: Antitrypanosomal activity against Trypanosoma cruzi infected in rat H9c2 infected with trypomastigotes from parasite-infected monkey LLC-MK2 cells measured after 72 hrs by DRAQ5 DNA dye based microscopic imaging analysis; assay type: functional, organism-based; settings: H9c2, 72 h
[1] = Cytotoxicity against human HepG2 cells assessed as reduction in cell viability measured after 48 hrs by CellTiter-Glo assay; assay type: cell-based
In short: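 HepG2 human hepatoma cells from GSK Biological Reagents and Assay Development (Stevenage, UK); viability read-out per earlier method.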

[2] = test system: Trypanosoma brucei brucei; experiment: Antitrypanosomal activity against Trypanosoma brucei brucei Lister 427 assessed as parasite growth inhibition measured after 48 hrs by alamar blue assay; settings: Lister 427, 48 h
[3] = Lipophilicity, logP of the compound; assay type: physicochemical; settings: octanol/water
[4] = Cytotoxicity against human HEK293 cells assessed as reduction in cell viability measured after 48 hrs by resazurin assay; assay type: cell-based
In short: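 HEK293 cells from ATCC; Alamar Blue viability read-out run per earlier method.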

[5] = Cytotoxicity against rat H9c2 cells assessed as reduction in cell viability; assay type: cell-based

SMILES | IC50 (Trypanosoma cruzi) [µM] | CC50 at 48 h [1] [µM] | IC50 [2] [µM] | logP [3] | CC50 at 48 h [4] [µM] | CC50 [5] [µM]
CCCn1c(NC(=O)c2ccccc2)nc2ccccc21 | 5 | 25 | 3.8 | 4.1 | > 83 | > 50
C=CCc1c(NC(=O)Cc2ccc(Cl)cc2)ncc2ccccc12 | 20 | > 50 | > 83 | 5.1 | > 83 | > 50
CCCn1c(NC(=O)Cc2ccc(OC(C)=O)cc2)nc2ccccc21 | 32 | > 50 | 14 | 3.7 | > 83 | > 50
CCCn1c(NC(=O)Cc2ccc(Cl)cc2)nc2c(OC)cccc21 | 3.2 | > 50 | > 83 | 4.6 | > 83 | > 50
CCCn1c(NC(=O)Cc2cccc(OC)c2)nc2ccccc21 | 4 | > 50 | 4.3 | 4 | > 83 | > 50
CCCCn1c(NC(=O)Cc2ccc(Cl)cc2)nc2ccccc21 | 1.6 | > 50 | 4.4 | 5.2 | > 83 | 13
CCCn1c(NC(=O)Cc2ccc(Cl)cc2)nc2ccc(F)cc21 | 1.3 | > 50 | 0.9 | 4.9 | 14 | 25
N=C(N)c1ccc(OCCCCCOc2ccc(C(=N)N)cc2)cc1 [PENTAMIDINE] | – | – | 0.014 | – | 0.67 | –
Cn1c(NC(=O)Cc2ccc(Cl)cc2)nc2ccccc21 | 3.2 | > 50 | 3.8 | 3.8 | > 83 | > 50
CCCn1c(NC(=O)Cc2ccc(Br)cc2)nc2ccccc21 | 2 | > 50 | 5 | 4.9 | > 83 | > 50
CCCn1c(NC(=O)Cc2ccc(-c3ccccc3)cc2)nc2ccccc21 | 1 | > 50 | 3.4 | 5.8 | > 83 | > 50
CCCn1c(NC(=O)Cc2ccc(Cl)cc2)nc2ccc(Cl)cc21 | 0.5 | > 50 | 2.4 | 5.3 | > 83 | 6.3
CCCn1c(NC(=O)CCc2ccccc2)nc2ccccc21 | 5 | > 50 | 3.5 | 4.6 | 14 | > 50
CCCn1c(NC(=O)Cc2ccccc2C)nc2ccccc21 | 2.5 | > 50 | 2.6 | 4.6 | > 83 | > 50
CCCn1c(NC(=O)Cc2ccc(C(F)(F)F)cc2)nc2ccccc21 | 1 | > 50 | 4.5 | 5 | > 83 | > 50
CCCn1c(NC(=O)Cc2cccc3ccccc23)nc2ccccc21 | 1 | 20 | 2.6 | 5.1 | 10 | > 50
CCCn1c(NC(=O)Cc2ccc3ccccc3c2)nc2ccccc21 | 1.3 | 25 | 5.5 | 5.1 | > 83 | > 50
CCCn1c(NC(=O)Cc2cccc(Br)c2)nc2ccccc21 | 1 | > 50 | 2.9 | 4.9 | > 83 | > 50

SMILES | IC50 (Trypanosoma cruzi) [µM] | CC50 at 48 h [1] [µM] | IC50 [2] [µM] | logP [3] | CC50 at 48 h [4] [µM] | CC50 [5] [µM]
CCCn1c(NC(=O)Cc2ccc(F)cc2)nc2ccccc21 | 2.5 | > 50 | 2.5 | 4.3 | > 83 | > 50
CCCn1c(NC(=O)/C=C/c2ccccc2)nc2ccccc21 | 1.3 | 40 | 2.1 | 4.6 | > 83 | 20
CCCn1c(NC(=O)Cc2ccc(O)cc2)nc2ccccc21 | 40 | > 50 | > 83 | 3.8 | > 83 | > 50
CCCn1c(NC(=O)Cc2ccccc2Br)nc2ccccc21 | 1.6 | 20 | 2 | 4.9 | > 83 | > 50
CCCn1c(NC(=O)Cc2ccc(Cl)nc2)nc2ccccc21 | 7.9 | > 50 | > 83 | 3.7 | > 83 | > 50
CCn1c(NC(=O)Cc2ccc(Cl)cc2)nc2ccccc21 | 2.5 | > 50 | 3.1 | 4.2 | > 83 | 40
CCCn1c(C(=O)NCc2ccc(Cl)cc2)nc2ccccc21 | 10 | > 50 | > 83 | 4.1 | > 83 | 16
CCCn1c(NC(=O)Nc2ccc(Cl)cc2)nc2ccccc21 | 2.5 | 40 | 5.4 | 4.8 | 5.2 | > 50
CCCn1c(NC(=O)Cc2ccc(Cl)cc2)nc2ccc(Br)cc21 | 0.4 | > 50 | 1.5 | 5.5 | > 83 | 13
CCCCCCCCC(=O)Nc1nc2ccccc2n1CCC | 2.5 | > 50 | 7.3 | 5.7 | > 83 | 20
O=C(Cn1ccnc1[N+](=O)[O-])NCc1ccccc1 [BENZNIDAZOLE] | 1.58 | – | – | – | – | 31.6
CCCn1c(NC(=O)Cc2ccc(Cl)cc2)nc2cc(Br)ccc21 | 0.79 | – | 16 | 5.5 | > 83 | > 50
COc1ccc(C[C@H](N)C(=O)N[C@H]2[C@@H](O)[C@H](n3cnc4c(N(C)C)ncnc43)O[C@@H]2CO)cc1 [PUROMYCIN] | – | – | 0.038 | – | 0.23 | –
CCCn1c(NC(=O)Cc2ccc(Cl)cc2)nc2cccc(Br)c21 | – | – | 2.8 | 5.5 | > 83 | –
N=C(N)c1ccc(/N=N/Nc2ccc(C(=N)N)cc2)cc1 [DIMINAZENE DIACETURATE] | – | – | 0.087 | – | 38.5 | –
O=C(Cc1ccc(Cl)cc1)Nc1nc2ccccc2[nH]1 | 50 | > 50 | – | 3.6 | > 83 | > 50
CCCc1c(NC(=O)Cc2ccc(Cl)cc2)ncc2ccccc12 | 0.5 | 7.94 | – | 5.4 | – | 3.2
CCCn1c(NC(=O)Cc2ccc(Cl)cc2)nc2ccc(C)cc21 | – | – | 15 | 5.2 | > 83 | –
